The source made the active and inactive calls. The rule behind the calls is not given here.
Columns and labels:
[1] = Binding affinity to 5'-FAM/3'-TAMRA labeled F21T 21-mer G-quadruplex DNA (unknown origin) assessed as change in melting temperature at 4 uM after 12 hrs by TR-FRET assay
How it was run: (§1)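 Dual-labeled FAM/TAMRA oligos diluted to 800 nM in 60 mM potassium cacodylate (pH 7.2), annealed 10 min at 85 °C and cooled to room temperature. Mixed 1:1 with ligand at […] in the same buffer. Equilibrated at least 12 h at 4 °C. ΔT1/2 taken as melting temperature with minus without ligand, in triplicate, averaged.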

[2] = Binding affinity to 5'-FAM/3'-TAMRA labeled c-MYC 22-mer G-quadruplex DNA (unknown origin) assessed as change in melting temperature at 4 uM after 12 hrs by TR-FRET assay; how it was run: as §1
[3] = Binding affinity to wild type c-MYC 24-mer G-quadruplex DNA (unknown origin) at 4:1 ligand:DNA molar ratio by isothermal titration calorimetry
[4] = Binding affinity to 5'-FAM/3'-TAMRA labeled 26-mer duplex DNA (unknown origin) assessed as change in melting temperature at 4 uM after 12 hrs by TR-FRET assay
[5] = Antiproliferative activity against human PC3 cells after 72 hrs by WST-1 assay; assay type: functional; conditions: PC-3, 72 h
How it was run: (§2)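 Cells seeded in 96-well plates the afternoon before treatment, at numbers keeping them in log-phase growth; about 18 h later, compounds semi-serially diluted in DMSO then growth medium and added. Incubation 72 h, then WST-1 added and plates read after 4 more hours at 37 °C. GI50 derived from curve fits; viability expressed relative to DMSO control.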

[6] = Antiproliferative activity against human OVCAR3 cells after 72 hrs by WST-1 assay; assay type: functional; conditions: OVCAR-3, 72 h; how it was run: as §2
[7] = Binding affinity to 5'-FAM/3'-TAMRA labeled c-kit2 26-mer G-quadruplex DNA (unknown origin) assessed as change in melting temperature at 4 uM after 12 hrs by TR-FRET assay; how it was run: as §1
MDA-MB-231 [8] = test: Antiproliferative activity against human MDA-MB-231 cells after 72 hrs by WST-1 assay; assay type: functional; conditions: MDA-MB-231, 72 h; how it was run: as §2
[9] = Binding affinity to 5'-FAM/3'-TAMRA labeled k-RAS21R 21-mer G-quadruplex DNA (unknown origin) assessed as change in melting temperature at 4 uM after 12 hrs by TR-FRET assay; how it was run: as §1
[10] = Antiproliferative activity against human OVCAR3 cells assessed as cell viability at 20 uM after 72 hrs by WST-1 assay relative to control; assay type: functional; conditions: OVCAR-3, 72 h, read-out: Activity; how it was run: as §2
MDA-MB-231 [11] = test: Antiproliferative activity against human MDA-MB-231 cells assessed as cell viability at 20 uM after 72 hrs by WST-1 assay relative to control; assay type: functional; conditions: MDA-MB-231, 72 h, read-out: Activity; how it was run: as §2
[12] = Antiproliferative activity against human PC3 cells assessed as cell viability at 20 uM after 72 hrs by WST-1 assay relative to control; assay type: functional; conditions: PC-3, 72 h, read-out: Activity; how it was run: as §2
[13] = Binding affinity to 5'-FAM/3'-TAMRA labeled c-MYC 22-mer G-quadruplex DNA (unknown origin) at 4 uM in presence of 26-mer duplex DNA by TR-FRET assay
[14] = Antiproliferative activity against human MCR5A cells after 72 hrs by WST-1 assay; assay type: cell-based
How it was run: (§3)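 Cells seeded the afternoon before treatment at densities giving log-phase growth; about 18 h later compounds, semi-serially diluted in DMSO then growth medium, were added. After 72 h WST-1 was added, with a further 4 h at 37 °C before plate reading. GI50 values were calculated from the curves. NBM was grown in RPMI; MCR5A was handled per ATCC.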

[15] = Antiproliferative activity against human bone marrow cells after 72 hrs by WST-1 assay; assay type: cell-based, Bone marrow cell; how it was run: as §3
[16] = Stabilization of c-MYC template Pu27 mutant DNA (unknown origin) assessed as inhibition of Taq polymerase-mediated polymerization/extension of Pu27 mutant and Pu27rev oligomers at 10 uM preincubated for 6 hrs followed by Taq polymerase addition by PCR stop assay
How it was run: (§4)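 Each 25 µL PCR mix held 1x buffer, 5 µM template (Pu27, Pu27-13,14 or Pu-mutant) and 5 µM Pu27rev, plus ligand at various concentrations, and was held at 4 °C for 6 h. Then 200 µM dNTPs and 5 U Taq were added. Cycling: 94 °C 3 min, then 20 cycles of 94 °C 30 s, 58 °C 30 s and 72 °C 30 s. Reactions without compound served as control.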

MDA-MB-231 [17] = test: Binding affinity to c-MYC G-quadruplex DNA in human MDA-MB-231 cells assessed as inhibition of c-MYC protein expression at 22.3 uM incubated for 6 hrs by Western blot analysis relative to control; assay type: cell-based
How it was run: (§5)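 MDA-MB-231 cells were grown in DMEM with 10% heat-inactivated FBS at 37 °C and 5% CO2, then treated with DMSO vehicle or compound for 2, 6 or 24 h. Cells were washed in PBS and lysed in RIPA buffer with protease inhibitors. Blots were probed with anti-c-MYC (1:1000) and HRP anti-rabbit IgG (1:10,000), with β-actin as loading control. Band density is given as percent of vehicle at each time point.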

MDA-MB-231 [18] = test: Binding affinity to c-MYC G-quadruplex DNA in human MDA-MB-231 cells assessed as inhibition of c-MYC protein expression at 22.3 uM incubated for 24 hrs by Western blot analysis relative to control; assay type: cell-based; how it was run: as §5
[19] = Stabilization of c-MYC Pu27 G-quadruplex DNA (unknown origin) assessed as inhibition of Taq polymerase-mediated polymerization/extension of Pu27 and Pu27rev oligomers at 25 uM preincubated for 6 hrs followed by Taq polymerase addition by PCR stop assay; how it was run: as §4
[20] = biological target: Telomerase reverse transcriptase (Homo sapiens) (UniProt O14746); conditions: MDA-MB-231, 25 uM
Chain of Telomerase reverse transcriptase (Homo sapiens) (O14746 whole entry): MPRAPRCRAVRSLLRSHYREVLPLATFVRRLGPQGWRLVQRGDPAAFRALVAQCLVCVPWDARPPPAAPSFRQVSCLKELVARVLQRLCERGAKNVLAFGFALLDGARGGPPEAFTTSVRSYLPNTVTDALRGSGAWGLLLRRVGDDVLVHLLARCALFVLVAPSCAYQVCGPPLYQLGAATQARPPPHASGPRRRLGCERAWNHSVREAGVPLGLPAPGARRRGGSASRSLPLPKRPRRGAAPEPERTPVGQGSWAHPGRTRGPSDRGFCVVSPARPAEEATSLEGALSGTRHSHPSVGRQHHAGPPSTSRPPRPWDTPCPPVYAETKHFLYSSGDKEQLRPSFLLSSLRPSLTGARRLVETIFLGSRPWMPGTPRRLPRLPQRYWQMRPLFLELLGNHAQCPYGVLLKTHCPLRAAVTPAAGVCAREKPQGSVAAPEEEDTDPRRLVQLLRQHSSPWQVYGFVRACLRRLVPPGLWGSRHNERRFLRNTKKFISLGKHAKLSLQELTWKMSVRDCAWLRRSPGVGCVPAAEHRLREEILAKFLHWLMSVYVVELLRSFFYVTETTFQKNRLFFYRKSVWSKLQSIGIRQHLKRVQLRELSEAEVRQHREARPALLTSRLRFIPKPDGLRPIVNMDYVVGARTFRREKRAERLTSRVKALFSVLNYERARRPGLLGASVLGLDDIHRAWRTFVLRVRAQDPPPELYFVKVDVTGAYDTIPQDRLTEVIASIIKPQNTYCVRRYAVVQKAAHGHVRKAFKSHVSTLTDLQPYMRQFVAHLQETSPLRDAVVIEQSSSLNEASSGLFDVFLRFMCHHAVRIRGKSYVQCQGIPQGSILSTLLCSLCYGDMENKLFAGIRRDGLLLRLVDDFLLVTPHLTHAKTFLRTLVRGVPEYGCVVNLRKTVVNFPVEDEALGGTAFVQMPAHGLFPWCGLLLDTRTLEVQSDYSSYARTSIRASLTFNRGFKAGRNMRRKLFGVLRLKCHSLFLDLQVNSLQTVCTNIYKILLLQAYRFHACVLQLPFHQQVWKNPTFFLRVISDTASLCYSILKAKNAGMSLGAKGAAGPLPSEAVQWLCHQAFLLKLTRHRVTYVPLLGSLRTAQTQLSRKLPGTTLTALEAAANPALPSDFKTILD

MDA-MB-231 [21] = test: Binding affinity to c-MYC G-quadruplex DNA in human MDA-MB-231 cells assessed as inhibition of c-MYC protein expression at 111.5 uM incubated for 24 hrs by Western blot analysis relative to control; assay type: cell-based; how it was run: as §5
[22] = Stabilization of c-MYC template Pu27-13,14 mutant DNA (unknown origin) assessed as inhibition of Taq polymerase-mediated polymerization/extension of Pu27-13,14 mutant and Pu27rev oligomers at 10 uM preincubated for 6 hrs followed by Taq polymerase addition by PCR stop assay; how it was run: as §4
[23] = biological target: Telomerase reverse transcriptase (Homo sapiens) (UniProt O14746); test: Inhibition of telomerase activity in human MDA-MB-231 cells using amplifour TS primer preincubated for 48 to 72 hrs followed by primer addition measured after 30 mins by fluorescence plate reader analysis relative to control; assay type: cell-based
How it was run: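 MDA-MB-231 cells, 2 × 10⁵ per T-25 flask, were treated the next morning with vehicle or compound at 0.5×, 1×, 2× or 4× GI50. After 48 or 72 h they were lysed in CHAPS buffer with RNase inhibitor on ice for 30 min. Lysate (1000 cell-equivalents) went into a fluorescent TRAP reaction at 30 °C for 30 min. TPG units were taken against an internal standard, and inhibition was expressed relative to untreated cells.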

[24] = biological target: Telomerase reverse transcriptase (Homo sapiens) (UniProt O14746); conditions: MDA-MB-231, 25 uM; remark: listed apart in the source

Structure (SMILES)	ΔTm [1]	ΔTm [2]	ΔTm [4]	GI50 [5]	GI50 [6]	ΔTm [7]	GI50 (MDA-MB-231 [8])	ΔTm [9]	viability at 20 µM [10]	viability at 20 µM (MDA-MB-231 [11])	viability at 20 µM [12]	Activity [13]	other results
C#Cc1ccccc1N/N=N/c1ccc(C(=N)N)cc1	< 5 °C	7 °C	< 5 °C	> 50 µM	> 25 µM	7.68 °C	23.2 µM	4.2 °C	–	–	–	–	Activity [3]: Active
C#Cc1cccc(N/N=N/c2ccc(C(=N)N)cc2)c1	< 5 °C	8.2 °C	< 5 °C	18 µM	16.8 µM	5.48 °C	20.5 µM	7.1 °C	–	–	–	–	Activity [3]: Active
Nc1cccc(C#Cc2ccc(F)cc2)c1	–	–	–	–	–	–	–	–	≥ 75%	≥ 75%	≥ 75%	–	–
N=C(N)c1ccc(/N=N/Nc2cccc(C#Cc3ccccn3)c2)cc1	7.3 °C	9.7 °C	< 5 °C	10.4 µM	10.7 µM	8.04 °C	14.4 µM	13.2 °C	–	–	–	inactive	–
N=C(N)c1ccc(N)cc1	–	–	–	–	–	–	–	–	≥ 75%	≥ 75%	≥ 75%	–	–
C[n+]1ccc(-c2c3nc(c(-c4cc[n+](C)cc4)c4ccc([nH]4)c(-c4cc[n+](C)cc4)c4nc(c(-c5cc[n+](C)cc5)c5ccc2[nH]5)C=C4)C=C3)cc1	–	–	–	14 µM	14.6 µM	–	14.3 µM	–	–	–	–	–	GI50 at 72 h [14]: 15.2 µM; GI50 at 72 h [15]: 16.8 µM
N=C(N)c1ccc(/N=N/Nc2ccccc2C#Cc2ccccc2)cc1	< 5 °C	6.4 °C	< 5 °C	5.3 µM	8.1 µM	5.12 °C	5.1 µM	1.8 °C	–	–	–	inactive	–
C[n+]1ccc(-c2c3nc(c(-c4cc[n+](C)cc4)c4ccc([nH]4)c(-c4cc[n+](C)cc4)c4ccc([nH]4)c(-c4cc[n+](C)cc4)c4nc2C=C4)C=C3)cc1	< 5 °C	24.1 °C	< 5 °C	–	–	–	–	46.7 °C	–	–	–	–	inhibition [16]: Active; inhibition (MDA-MB-231 [17]): 40%; inhibition (MDA-MB-231 [18]): 92%; inhibition [19]: Active; inhibition [20]: 60%; inhibition (MDA-MB-231 [21]): 100%; inhibition [22]: Active; inhibition [23]: Dose-dependent effect; inhibition [24]: 80%
C#Cc1ccc(N/N=N/c2ccc(C(=N)N)cc2)cc1	< 5 °C	6.6 °C	< 5 °C	22.5 µM	11.8 µM	5.3 °C	30.2 µM	4.2 °C	–	–	–	–	–
N=C(N)c1ccc(/N=N/Nc2cccc(-c3ccccc3)c2)cc1	< 5 °C	8.8 °C	< 5 °C	–	–	5.48 °C	–	15 °C	≥ 75%	≥ 75%	≥ 75%	–	–
N=C(N)c1ccc(/N=N/Nc2ccccc2)cc1	< 5 °C	7.1 °C	< 5 °C	–	–	6.4 °C	–	6.4 °C	≥ 75%	≥ 75%	≥ 75%	–	–
N=C(N)c1ccc(/N=N/Nc2cccc(C#Cc3ccccc3)c2)cc1	< 5 °C	7.1 °C	< 5 °C	5.8 µM	6.5 µM	6.4 °C	9.5 µM	3.7 °C	–	–	–	inactive	–
N#Cc1cccc(N/N=N/c2ccc(C(=N)N)cc2)c1	< 5 °C	6.2 °C	< 5 °C	–	–	6.22 °C	–	2.2 °C	≥ 75%	≥ 75%	≥ 75%	–	–
N#Cc1ccc(N/N=N/c2ccc(C(=N)N)cc2)cc1	5.1 °C	9.7 °C	< 5 °C	–	–	5.3 °C	–	8.2 °C	≥ 75%	≥ 75%	≥ 75%	–	–
N=C(N)c1ccc(/N=N/Nc2ccncc2)cc1	< 5 °C	6.1 °C	< 5 °C	–	–	6.58 °C	–	4.3 °C	≥ 75%	≥ 75%	≥ 75%	inactive	–
COc1ccc(C#Cc2cccc(N/N=N/c3ccc(C(=N)N)cc3)c2)cc1	< 5 °C	7.3 °C	< 5 °C	5 µM	5.2 µM	5.48 °C	5.5 µM	2.6 °C	–	–	–	inactive	–

From ChEMBL document CHEMBL3826936, “Alkyne-substituted diminazene as G-quadruplex binders with anticancer activities” (Eur J Med Chem, 2016)
